Activity calls are given as the source filed them. The calls are words filed in the database; no cut-off is given here.
Assays:
LNCaP [1] = assay: Cytotoxicity against androgen-dependent human LNCAP cells after 72 hrs by SRB assay; format: functional, cell-based
Method in brief: (§1)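 SRB assay. Cells were seeded at 3-5 × 10^3 per well in RPMI-1640 with 10% FBS and exposed to a range of concentrations for 72 h; final DMSO was <0.5%. Cells were then fixed in cold 50% TCA for 30 min, stained with 0.04% SRB for 30 min, solubilized in 10 mM Tris base, and read at 515 nm. IC50 is 50% growth inhibition versus untreated control, by log-linear interpolation; mean ± SE of ≥3 independent experiments.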

PC-3 [2] = assay: Cytotoxicity against androgen-independent human PC3 cells after 72 hrs by SRB assay; format: functional, cell-based; settings: PC-3, 72 h; method in brief: as §1
LNCaP [3] = assay: Antiproliferative activity against androgen-dependent human LNCAP cells after 72 hrs by SRB assay; format: functional, cell-based; method in brief: as §1
PC-3 [4] = assay: Antiproliferative activity against androgen-independent human PC3 cells after 72 hrs by SRB assay; format: functional, cell-based; method in brief: as §1
PC-3 [5] = assay: Inhibition of actin based pseudopodia formation in androgen-dependent human PC3 cells at 30 uM after 48 hrs by DAPI staining based fluorescence microscopy assay; format: functional, cell-based; settings: in the assay text read “androgen-independent” for “androgen-dependent”
Method in brief: (§2)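 Cells in RPMI-1640 with 10% FBS were plated on chamber slides for 12 h, then exposed to compound or DMSO for 48 h at 37 °C. Cells were fixed in 4% paraformaldehyde in PBS, nuclei were stained with DAPI, and nuclear and pseudopodia morphology was examined by fluorescence microscopy.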

LNCaP [6] = assay: Inhibition of actin based pseudopodia formation in androgen-dependent human LNCAP cells at 30 uM after 48 hrs by DAPI staining based fluorescence microscopy assay; format: functional, cell-based; method in brief: as §2
[7] = Drug localization in nucleus of androgen-independent human PC3 cells at 30 uM after 48 hrs by DAPI staining based fluorescence microscopy assay; format: ADME, cell-based; settings: pc-3, 48 h
PC-3 [8] = assay: Induction of nuclear enlargement in androgen-dependent human PC3 cells at 30 uM after 48 hrs by DAPI staining based fluorescence microscopy assay; format: functional, cell-based; settings: in the assay text read “androgen-independent” for “androgen-dependent”; method in brief: as §2
PC-3 [9] = assay: Cytotoxicity against androgen-independent human PC3 cells at 100 uM within 48 hrs by SRB assay; format: functional, cell-based
PC-3 [10] = assay: Induction of multinucleation in androgen-dependent human PC3 cells at 40 uM after 48 hrs by DAPI staining based fluorescence microscopy assay; format: functional, cell-based; settings: in the assay text read “androgen-independent” for “androgen-dependent”; method in brief: as §2
PC-3 [11] = assay: Inhibition of actin based pseudopodia formation in androgen-dependent human PC3 cells at 40 uM after 48 hrs by DAPI staining based fluorescence microscopy assay; format: functional, cell-based; settings: in the assay text read “androgen-independent” for “androgen-dependent”; method in brief: as §2
LNCaP [12] = assay: Inhibition of actin based pseudopodia formation in androgen-dependent human LNCAP cells at 40 uM after 48 hrs by DAPI staining based fluorescence microscopy assay; format: functional, cell-based; method in brief: as §2
PC-3 [13] = assay: Induction of multinucleation in androgen-dependent human PC3 cells at 50 uM after 48 hrs by DAPI staining based fluorescence microscopy assay; format: functional, cell-based; settings: in the assay text read “androgen-independent” for “androgen-dependent”; method in brief: as §2
LNCaP [14] = assay: Inhibition of actin based pseudopodia formation in androgen-dependent human LNCAP cells at 50 uM after 48 hrs by DAPI staining based fluorescence microscopy assay; format: functional, cell-based; method in brief: as §2
[15] = Drug localization in cytosol of androgen-independent human PC3 cells at 50 uM after 48 hrs by DAPI staining based fluorescence microscopy assay; format: ADME, cell-based, PC-3
PC-3 [16] = assay: Inhibition of actin based pseudopodia formation in androgen-dependent human PC3 cells at 50 uM after 48 hrs by DAPI staining based fluorescence microscopy assay; format: functional, cell-based; settings: in the assay text read “androgen-independent” for “androgen-dependent”; method in brief: as §2
PC-3 [17] = assay: Induction of nuclear enlargement in androgen-dependent human PC3 cells at 40 uM after 48 hrs by DAPI staining based fluorescence microscopy assay; format: functional, cell-based; settings: in the assay text read “androgen-independent” for “androgen-dependent”; method in brief: as §2
LNCaP [18] = assay: Inhibition of actin based pseudopodia formation in androgen-dependent human LNCAP cells at 100 uM after 48 hrs by DAPI staining based fluorescence microscopy assay; format: functional, cell-based
Method in brief: (§3)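 Cells were plated in RPMI-1640 with 10% FBS in chamber slides for 12 h, then exposed to compound or DMSO vehicle for 48 h at 37 °C in 5% CO2. They were fixed with 4% paraformaldehyde in PBS, nuclei were stained with DAPI, and the slides were mounted. Pseudopodia and pseudopodia-like extensions were scored visually by fluorescence microscopy against untreated (DMSO) controls.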

PC-3 [19] = assay: Inhibition of actin based pseudopodia formation in androgen-dependent human PC3 cells at 100 uM after 48 hrs by DAPI staining based fluorescence microscopy assay; format: functional, cell-based; method in brief: as §3

## COc1cc(/C=C/C(=O)/C=C(O)/C=C/c2ccc(OC(C)(C)C(=O)Nc3ccc([N+](=O)[O-])c(C(F)(F)F)c3)c(OC)c2)ccc1O
LNCaP [1]
  IC50: > 100 µM
PC-3 [2]
  IC50: > 100 µM
LNCaP [3]
  Activity: Dose-dependent effect
PC-3 [4]
  Activity: Dose-dependent effect

## COc1cc(/C=C/C(=O)CC(=O)/C=C/c2ccc(O)c(OC)c2)ccc1O [CURCUMIN]
LNCaP [1]
  IC50: 36.4 µM
PC-3 [5]
  inhibition: Active
PC-3 [2]
  IC50: 36 µM
LNCaP [6]
  inhibition: Active
[7]
  Drug uptake: Active
PC-3 [8]
  Activity: Active

## CC(C)C(=O)Nc1ccc([N+](=O)[O-])c(C(F)(F)F)c1 [FLUTAMIDE]
LNCaP [1]
  IC50: 81.8 µM
PC-3 [2]
  IC50: 98.8 µM
LNCaP [3]
  Activity: Dose-dependent effect
PC-3 [9]
  Activity: inactive
PC-3 [4]
  Activity: Dose-dependent effect

## COc1cc(/C=C/C(=O)/C=C(O)/C=C/c2ccc(OC(C)(C)C(=O)Nc3ccc(C)c(C(F)(F)F)c3)c(OC)c2)ccc1O
LNCaP [1]
  IC50: > 100 µM
PC-3 [2]
  IC50: > 100 µM
LNCaP [3]
  Activity: Dose-dependent effect
PC-3 [4]
  Activity: Dose-dependent effect

## COc1ccc(/C=C/C(=O)/C=C(O)/C=C/c2ccc(OCC(C)(O)C(=O)Nc3ccc([N+](=O)[O-])c(C(F)(F)F)c3)c(OC)c2)cc1OC (stereo not given)
LNCaP [1]
  IC50: 41.8 µM
PC-3 [10]
  Activity: Active
PC-3 [11]
  inhibition: Active
PC-3 [2]
  IC50: 39.1 µM
LNCaP [3]
  Activity: Dose-dependent effect
LNCaP [12]
  inhibition: Active
PC-3 [4]
  Activity: Dose-dependent effect

## COc1cc(/C=C/C(=O)/C=C(O)/C=C/c2ccc(OC(C)(C)C(=O)Nc3ccc(C#N)c(C(F)(F)F)c3)c(OC)c2)ccc1O
PC-3 [13]
  Activity: Active
LNCaP [1]
  IC50: 55 µM
LNCaP [14]
  inhibition: Active
[15]
  Drug uptake: Active
PC-3 [2]
  IC50: 48.1 µM
LNCaP [3]
  Activity: Dose-dependent effect
PC-3 [4]
  Activity: Dose-dependent effect
PC-3 [16]
  inhibition: Active

## COc1ccc(/C=C/C(=O)/C=C(O)/C=C/c2ccc(OC(C)(C)C(=O)Nc3ccc([N+](=O)[O-])c(C(F)(F)F)c3)c(OC)c2)cc1OC
LNCaP [1]
  IC50: > 100 µM
PC-3 [2]
  IC50: > 100 µM
LNCaP [3]
  Activity: Dose-dependent effect
PC-3 [4]
  Activity: Dose-dependent effect

## COc1ccc(/C=C/C(=O)C(F)(F)C(=O)/C=C/c2ccc(OC)c(OC)c2)cc1OC
LNCaP [1]
  IC50: 53.8 µM
PC-3 [2]
  IC50: 44.3 µM

## COc1ccc(/C=C/C(=O)/C=C(O)/C=C/c2ccc(OCCCC(=O)Nc3ccc(C#N)c(C(F)(F)F)c3)c(OC)c2)cc1OC
LNCaP [1]
  IC50: 96.3 µM
PC-3 [2]
  IC50: > 100 µM

## COc1cc(/C=C/C(O)=C/C(=O)/C=C/c2ccc(OC)c(OC)c2)ccc1O [METHYLCURCUMIN]
LNCaP [1]
  IC50: 47 µM
PC-3 [11]
  inhibition: Active
PC-3 [2]
  IC50: 33.1 µM
PC-3 [17]
  Activity: Active
LNCaP [12]
  inhibition: Active

## COc1ccc(/C=C/C(=O)/C=C(O)/C=C/c2ccc(OCC(C)(O)C(=O)Nc3ccc(C#N)c(C(F)(F)F)c3)c(OC)c2)cc1OC (stereo not given)
LNCaP [1]
  IC50: 73 µM
PC-3 [2]
  IC50: 100 µM
LNCaP [3]
  Activity: Dose-dependent effect
PC-3 [4]
  Activity: Dose-dependent effect

## COc1ccc(/C=C/C(=O)/C=C(O)/C=C/c2ccc(OC(C)(C)C(=O)Nc3ccc(Cl)c(C(F)(F)F)c3)c(OC)c2)cc1OC
LNCaP [1]
  IC50: > 100 µM
PC-3 [2]
  IC50: > 100 µM
LNCaP [3]
  Activity: Dose-dependent effect
PC-3 [4]
  Activity: Dose-dependent effect

## COc1cc(/C=C/C(=O)/C=C(O)/C=C/c2ccc(OC(C)(C)C(=O)Nc3ccc(F)c(C(F)(F)F)c3)c(OC)c2)ccc1O
LNCaP [1]
  IC50: 54.8 µM
PC-3 [2]
  IC50: 52.1 µM
LNCaP [3]
  Activity: Dose-dependent effect
PC-3 [4]
  Activity: Dose-dependent effect

## CC(O)(CS(=O)(=O)c1ccc(F)cc1)C(=O)Nc1ccc(C#N)c(C(F)(F)F)c1 (racemic) [BICALUTAMIDE]
LNCaP [18]
  inhibition: inactive
LNCaP [1]
  IC50: 74 µM
PC-3 [2]
  IC50: 76.4 µM
LNCaP [3]
  Activity: Dose-dependent effect
PC-3 [9]
  Activity: inactive
PC-3 [19]
  inhibition: Active
PC-3 [4]
  Activity: Dose-dependent effect

## COc1cc(/C=C/C(=O)/C=C(O)/C=C/c2ccc(OC(C)(C)C(=O)Nc3ccc(Cl)c(C(F)(F)F)c3)c(OC)c2)ccc1O
LNCaP [1]
  IC50: > 100 µM
PC-3 [2]
  IC50: > 100 µM
LNCaP [3]
  Activity: Dose-dependent effect
PC-3 [4]
  Activity: Dose-dependent effect

## COc1ccc(/C=C/C(=O)/C(F)=C(O)/C=C/c2ccc(OC)c(OC)c2)cc1OC
LNCaP [1]
  IC50: 27.3 µM
PC-3 [2]
  IC50: 17.7 µM

## COc1ccc(/C=C/C(=O)/C=C(O)/C=C/c2ccc(OC)c(OC)c2)cc1OC [DIMETHYLCURCUMIN]
LNCaP [1]
  IC50: 15.3 µM
PC-3 [2]
  IC50: 23.7 µM

## COc1ccc(/C=C/C(=O)/C=C(O)/C=C/c2ccc(OC(C)(C)C(=O)Nc3ccc(C#N)c(C(F)(F)F)c3)c(OC)c2)cc1OC
LNCaP [1]
  IC50: > 100 µM
PC-3 [2]
  IC50: > 100 µM
LNCaP [3]
  Activity: Dose-dependent effect
PC-3 [4]
  Activity: Dose-dependent effect

## COc1ccc(/C=C/C(=O)/C=C(O)/C=C/c2ccc(OCCCCCCCCCCC(=O)Nc3ccc(C#N)c(C(F)(F)F)c3)c(OC)c2)cc1OC
LNCaP [1]
  IC50: > 100 µM
PC-3 [2]
  IC50: > 100 µM

Reference: ChEMBL document CHEMBL2046304, “Antitumor agents 290. Design, synthesis, and biological evaluation of new LNCaP and PC-3 cytotoxic curcumin analogs conjugated with anti-androgens” (Bioorg Med Chem, 2012)
